Test results reported in ChEMBL document CHEMBL3867443, “Polyprenylated Tetraoxygenated Xanthones from the Roots of Hypericum monogynum and Their Neuroprotective Activities” (J Nat Prod, 2016).
The source made the active and inactive calls. The calls are words filed in the database; no cut-off is given here.

Columns and labels:
[1] = Neuroprotective activity in rat PC12 cells assessed as reduction in corticosterone-induced lesions by measuring cell viability at 6.25 uM pretreated for 24 hrs followed by corticosterone-challenge after 48 hrs by MTT assay; type: functional, cell-based; conditions: PC-12
Method in brief: (§1)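 PC12 cells seeded at 2 × 10^4 cells/well and pretreated 24 h with compound, then 200 μM corticosterone for 48 h. Fluoxetine 12.50 μM was the positive control. MTT absorbance read at 570 nm with 630 nm reference. Viability given as % of untreated control, mean ± SEM of three independent experiments, compared by ANOVA.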

[2] = Neuroprotective activity in rat PC12 cells assessed as reduction in corticosterone-induced lesions by measuring cell viability at 25 uM pretreated for 24 hrs followed by corticosterone-challenge after 48 hrs by MTT assay; type: functional, cell-based; conditions: PC-12; method in brief: as §1
[3] = system: BV-2; test: Inhibition of LPS-induced NO production in […] preincubated for 2 hrs followed by LPS-stimulation measured after 18 hrs by Griess assay; type: functional, cell-based; conditions: Mus musculus
Method in brief: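 BV2 cells seeded at 2.5 × 10^5 cells/mL and preincubated 2 h with compound, then LPS at 100 ng/mL final for 18 h. Supernatant was mixed 1:1 with Griess reagent for 10 min at room temperature and read at 540 nm. Inhibition = (AL − A0 − AC)/(AL − A0) × 100. IC50 reported as mean ± SEM of three independent experiments. L-NMMA was the positive control.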

[4] = Neuroprotective activity in rat PC12 cells assessed as reduction in corticosterone-induced lesions by measuring cell viability at 12.5 uM pretreated for 24 hrs followed by corticosterone-challenge after 48 hrs by MTT assay; type: functional, cell-based; conditions: PC-12; method in brief: as §1
[5] = species on record: Rattus norvegicus; test: Cytotoxicity against rat PC12 cells at 25 uM by MTT assay; type: toxicity, cell-based; conditions: pc-12, 25 µM
Method in brief: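 PC12 cells in DMEM with 10% FBS, 5% horse serum and penicillin/streptomycin, 37 °C, 5% CO2. Seeded at 2 × 10^4 cells/well and exposed to compound at 25.00 μM. Viability was read by MTT.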

[6] = Cytotoxicity against […] BV2 cells assessed as cell viability by MTT assay relative to control; type: toxicity, cell-based, BV-2; design: concentration or dose not given beside the values; conditions: mouse, read-out: Activity
Method in brief: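 BV2 microglia in DMEM with 10% heat-inactivated FBS and penicillin/streptomycin, 37 °C, 5% CO2. Viability was read by MTT in the cells used for the NO assay, which received 2 h compound pretreatment and then LPS at 100 ng/mL final for 18 h.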

[7] = system: PC-12; test: Decrease in corticosterone-induced intracellular calcium level in rat PC12 cells at 6.25 to 25 uM pretreated for 24 hrs followed by corticosterone-challenge after 48 hrs by Fluo-3AM dye-based flow cytometry; type: functional, cell-based
Method in brief: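 PC12 cells were pretreated 24 h with compound (6.25, 12.50, 25.00 μM) or fluoxetine 12.50 μM, then exposed to 200 μM corticosterone for 48 h. Cells were loaded with Fluo-3 AM and analysed by flow cytometry. Results are mean fluorescence intensity relative to vehicle control, mean ± SEM, n = 3.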

Structure (SMILES): C=C(C)C(CC=C(C)C)Cc1c2c(c(O)c3c(=O)c4ccc(O)c(O)c4oc13)C=CC(C)(C)O2 (centres undefined)
- Activity [1]: 64.8%
- Activity [2]: 65.4%
- IC50 [3]: > 50 µM
- Activity [4]: 71.2%
- Activity [5]: Non-Toxic
- viability [6]: > 90%

Structure (SMILES): C=C(C)[C@H](CC=C(C)C)Cc1c(O)cc2oc3c(O)c(O)ccc3c(=O)c2c1O
- Activity [1]: 75.2%
- Activity [2]: 85.9%
- IC50 [3]: 9.6 µM
- Activity [4]: 78.8%
- Activity [5]: Non-Toxic
- viability [6]: > 90%

Structure (SMILES): C=C(C)C(CC=C(C)C)Cc1c(O)cc(O)c2c(=O)c3ccc(O)c(O)c3oc12 (centres undefined)
- Activity [1]: 60.7%
- Activity [2]: 84.1%
- IC50 [3]: 8.35 µM
- Activity [4]: 78.1%
- Activity [5]: Non-Toxic
- viability [6]: > 90%

Structure (SMILES): C[C@]12C[C@H](O)[C@H]3[C@@H](CCC4=CC(=O)CC[C@@]43C)[C@@H]1CC[C@@H]2C(=O)CO
- Activity [2]: 52.8%

Structure (SMILES): C=C(C)[C@H](CC=C(C)C)Cc1c(O)c(C[C@@H](CC=C(C)C)C(=C)C)c2oc3c(O)c(O)ccc3c(=O)c2c1O
- Activity [7]: Active
- Activity [1]: 78.4%
- Activity [2]: 92%
- IC50 [3]: 7.47 µM
- Activity [4]: 83.8%
- Activity [5]: Non-Toxic
- viability [6]: > 90%

Structure (SMILES): CNCCC(Oc1ccc(C(F)(F)F)cc1)c1ccccc1 (centres undefined)
- Activity [4]: 70.5%

Structure (SMILES): CNC(=N)NCCC[C@H](N)C(=O)O [TILARGININE]
- IC50 [3]: 39.3 µM

Structure (SMILES): C=C(C)C(CC=C(C)C)Cc1c(O)c(CC=C(C)C)c(O)c2c(=O)c3ccc(O)c(O)c3oc12 (centres undefined)
- Activity [1]: 57.5%
- Activity [2]: 66%
- IC50 [3]: 5.66 µM
- Activity [4]: 60.2%
- Activity [5]: Non-Toxic
- viability [6]: > 90%
